Measured values as given in BindingDB's records for doi:10.1021/acs.jmedchem.7b00693 (The University of Tokyo, 2017).

biological target: Probable G-protein coupled receptor 34 (Mus musculus, UniProt Q9R1K6); assay: Agonist activity at mouse GPR34 expressed in HEK293 cells co-transfected with AP-TGFalpha/chimeric Galphaq/i1 assessed as induction of ectodomain shedding of membrane bound AP-TGFalpha after 1 hr
Outline: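 HEK293A cells transiently co-transfected with AP-TGFα, chimeric Gαq/i1 and GPR34 (human for line 1, mouse for line 3) or empty vector (mock). After 24 h, cells were suspended in HBSS with 5 mM HEPES pH 7.4 and preincubated 30 min with 10 μM (final) Ki16425. Compounds in HBSS with 0.01% fatty acid-free BSA were added for 1 h at 37 °C. AP activity in medium and on cells was read as OD405 with p-NPP after 1 h at room temperature.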

Probable G-protein coupled receptor 34, sequence (Q9R1K6 whole entry, the tested form may be a part): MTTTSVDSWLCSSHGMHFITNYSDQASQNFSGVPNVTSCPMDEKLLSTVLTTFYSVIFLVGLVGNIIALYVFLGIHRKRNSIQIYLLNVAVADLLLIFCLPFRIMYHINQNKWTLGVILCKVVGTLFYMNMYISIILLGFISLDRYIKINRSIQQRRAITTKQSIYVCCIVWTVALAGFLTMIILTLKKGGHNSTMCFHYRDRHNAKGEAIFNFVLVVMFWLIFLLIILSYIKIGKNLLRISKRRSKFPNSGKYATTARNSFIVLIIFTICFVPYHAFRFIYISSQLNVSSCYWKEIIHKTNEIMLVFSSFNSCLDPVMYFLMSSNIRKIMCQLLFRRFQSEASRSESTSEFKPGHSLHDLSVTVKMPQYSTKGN

EC50, > 3.16 µM:
CCCCCCCC/C=C\CCCCCCCC(=O)OCCCOP(=O)(O)OC[C@H](N)C(=O)O, CC(C)(C)c1ccccc1Oc1cccc(COc2ccccc2CCC(=O)OCCCOP(=O)(O)OC[C@H](N)C(=O)O)c1, N[C@@H](COP(=O)(O)OCCCOC(=O)CCc1ccccc1OCc1cccc(OCc2ccccc2)c1)C(=O)O, N[C@@H](COP(=O)(O)OCCCOC(=O)CCc1ccccc1OCc1cccc(-c2ccccc2)c1)C(=O)O, CCCCCCOc1cccc(COc2ccccc2CCC(=O)OCCCOP(=O)(O)OC[C@H](N)C(=O)O)c1, CCCCCCOCC#CCOc1ccccc1CCC(=O)OCCCOP(=O)(O)OC[C@H](N)C(=O)O
